Results on 33 molecules are retold here after ChEMBL document CHEMBL1141911, “Discovery and SAR studies of a novel series of noncovalent cathepsin S inhibitors” (Bioorg Med Chem Lett, 2005).

For test [1], the system named is JY. Nature of the test: Inhibitory concentration against Ii degradation in human JY cells. Type of test: functional, cell-based. Put shortly: (§1)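 Inhibition of invariant chain (Ii) cleavage was measured in human JY cells, an antigen-presenting line. IC50 values are the mean of at least 3 runs.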
Test [2] in a line: Binding affinity against alpha-1A adrenergic receptor.
In the next test the target is Cathepsin S (Homo sapiens, UniProt P25774). Nature of the test: Inhibitory concentration against cathepsin S.
The test system of test [3] is JY. Nature of the test: Inhibitory concentration against Ii degradation in human JY cells (range IC50 = 0.6-0.8 uM). Type of test: functional, cell-based. The gist of the method: as §1

SMILES strings stand for the structures.

Cathepsin S, sequence (P25774 whole entry): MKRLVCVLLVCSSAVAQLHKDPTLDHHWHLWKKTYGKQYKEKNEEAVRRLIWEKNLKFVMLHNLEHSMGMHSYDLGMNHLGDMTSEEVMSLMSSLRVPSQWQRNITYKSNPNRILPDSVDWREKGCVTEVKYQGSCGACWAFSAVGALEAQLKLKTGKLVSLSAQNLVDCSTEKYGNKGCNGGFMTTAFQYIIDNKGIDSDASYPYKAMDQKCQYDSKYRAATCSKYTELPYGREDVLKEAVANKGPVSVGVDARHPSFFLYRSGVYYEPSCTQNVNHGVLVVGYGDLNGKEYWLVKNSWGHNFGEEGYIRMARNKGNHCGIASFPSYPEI

For the molecule `N#Cc1ccccc1N1CCN(CC(Cn2nc(-c3ccc(I)cc3)c3c2CCN(C(N)=O)C3)OC(N)=O)CC1` (stereo unspecified), in the test on JY [1], the IC50 (commonly the point on the concentration scale where inhibition reaches its midpoint) was found to be 880 nM. Moreover, the Ki – broadly, a dissociation constant, usually derived from enzyme kinetics or from competition with a known ligand – in test [2] came out at 12 nM.

`CC(=O)N1CCc2c(c(-c3ccc(C(F)(F)F)cc3)nn2CC(O)CN2CCC(n3c(=O)n(C)c4ccccc43)CC2)C1` (stereo unspecified) yielded a half-maximal inhibitory concentration (IC50) against Cathepsin S of 110 nM. This lies in the sub-micromolar range. `CCCCn1c(=O)n(C2CCN(CC(O)Cn3nc(-c4ccc(Cl)c(C)c4)c4c3CCN(C(C)=O)C4)CC2)c2ccccc21` (stereo unspecified) returned a half-inhibitory concentration (IC50) on Cathepsin S of 140 nM. On Cathepsin S, `CC(=O)N1CCc2c(c(-c3ccc(C(F)(F)F)cc3)nn2C[C@@H](O)CN2CCC(n3c(O)nc4ccc(Cl)cc43)CC2)C1` displayed an IC50 of 200 nM.

Molecule `CC(=O)N1CCc2c(c(-c3ccc(C(F)(F)F)cc3)nn2CC(O)CN2CCC(n3c(=O)[nH]c4ccccc43)CC2)C1` (stereo unspecified) yielded an IC50 on Cathepsin S of 100 nM. As to `CC(=O)N1CCc2c(c(-c3ccc(Cl)c(C)c3)nn2CC(O)CN2CCC(n3c(=O)[nH]c4ccccc43)CC2)C1` (stereo unspecified), the midpoint of inhibition on Cathepsin S, the IC50, lay at 130 nM. Still for that read-out and setting: with `Cn1c(=O)n(C2CCN(CCCn3nc(-c4ccc(Cl)c(Cl)c4)c4c3CCN(S(C)(=O)=O)C4)CC2)c2ccccc21` the figure was 50 nM; with `CC(=O)N1CCc2c(c(-c3ccc(Cl)cc3)nn2CC(O)CN2CCN(C(c3ccc(F)cc3)c3ccc(F)cc3)CC2)C1` (stereo unspecified), 1000 nM; with `CS(=O)(=O)N1CCc2c(c(-c3ccc(Br)cc3)nn2CC(O)CN2CCC(n3c(=O)[nH]c4ccc(Cl)cc43)CC2)C1` (stereo unspecified), 50 nM.

Turning to `CS(=O)(=O)N1CCc2c(c(-c3ccc(Br)cc3)nn2CCCN2CCC(n3c(=O)[nH]c4ccccc43)CC2)C1`, the IC50 against Cathepsin S was found to be 50 nM.

Regarding `CC(=O)N1CCc2c(c(-c3ccc(Cl)c(C)c3)nn2C[C@H](O)CN2CCC(n3c(=O)[nH]c4ccc(Cl)cc43)CC2)C1`, at Cathepsin S, the IC50 was 350 nM. Same read-out and setting: under `COc1ccc2c(c1)[nH]c(=O)n2C1CCN(CC(O)Cn2nc(-c3ccc(Br)cc3)c3c2CCN(C(C)=O)C3)CC1` (stereo unspecified) stands 140 nM. In the case of `CC(=O)N1CCc2c(c(-c3ccc(Cl)c(C)c3)nn2CC(O)CN2CCC(n3c(=O)n(C(C)C)c4ccccc43)CC2)C1` (stereo unspecified), on Cathepsin S, the IC50 came out at 100 nM. For the molecule `Cn1c(=O)n(C2CCN(CCCn3nc(-c4ccc(Br)cc4)c4c3CCN(S(C)(=O)=O)C4)CC2)c2ccccc21`, the IC50 at Cathepsin S is 140 nM. The IC50 values of the last two molecules are within 1.5-fold of each other.

`CC(=O)N1CCc2c(c(-c3ccc(Br)cc3)nn2CC(O)CN2CCC(n3c(=O)[nH]c4cc(Cl)c(Cl)cc43)CC2)C1` (stereo unspecified) had an IC50 at Cathepsin S of 110 nM.

`CC(=O)N1CCc2c(c(-c3ccc(I)cc3)nn2CC(O)CN2CCN(c3ccccc3C#N)CC2)C1` (stereo unspecified) came in with an IC50 in the test on JY [1] of 3900 nM. For the molecule `CS(=O)(=O)N1CCc2c(c(-c3ccc(C(F)(F)F)cc3)nn2CC(O)CN2CCC(n3c(=O)[nH]c4ccccc43)CC2)C1` (stereo unspecified), on Cathepsin S, the midpoint of inhibition, the IC50, lay at 50 nM. This counts as double-digit nanomolar. For `Cc1cc(-c2nn(CC(O)CN3CCC(n4c(=O)[nH]c5ccccc54)CC3)c3c2CN(S(C)(=O)=O)CC3)ccc1Cl` (stereo unspecified), the midpoint of inhibition at Cathepsin S, the IC50, lay at 60 nM.

`CC(=O)N1CCc2c(c(-c3ccc(Cl)cc3)nn2CC(O)CN2CCC(n3c(=O)[nH]c4ccccc43)CC2)C1` (stereo unspecified) yielded a concentration for half-maximal inhibition (IC50) against Cathepsin S of 460 nM. As to `CS(=O)(=O)N1CCc2c(c(-c3ccc(C(F)(F)F)cc3)nn2CCCN2CCC(n3c(=O)[nH]c4ccccc43)CC2)C1`, at Cathepsin S, the IC50 is 50 nM. Consider `Cn1c(=O)n(C2CCN(CCCn3nc(-c4ccc(C(F)(F)F)cc4)c4c3CCN(S(C)(=O)=O)C4)CC2)c2cc(Cl)ccc21`, for which the IC50 in the test with JY [3] worked out at 800 nM; at Cathepsin S, 100 nM. In turn, `CC(=O)N1CCc2c(c(-c3ccc(I)cc3)nn2CC(O)CN2CCC(n3c(=O)[nH]c4ccc(F)cc43)CC2)C1` (stereo unspecified) showed an IC50 against Cathepsin S of 230 nM. Molecule `CC(=O)N1CCc2c(c(-c3ccc(Br)cc3)nn2CC(O)CN2CCC(n3c(=O)[nH]c4cccc(C)c43)CC2)C1` (stereo unspecified) displayed an IC50 against Cathepsin S of 210 nM. With `CC(=O)N1CCc2c(c(-c3ccc(Cl)c(C)c3)nn2CC(O)CN2CCC(n3c(=O)n(C)c4ccccc43)CC2)C1` (stereo unspecified), on Cathepsin S, inhibition was half-maximal at 500 nM (IC50). In the test on JY [1], `N#Cc1ccccc1N1CCN(CC(O)Cn2nc(-c3ccc(I)cc3)c3c2CCN(C(N)=O)C3)CC1` (stereo unspecified) registered an IC50 of 1300 nM. This molecule also came in with a Ki in test [2] of 36 nM. `CS(=O)(=O)N1CCc2c(c(-c3ccc(C(F)(F)F)cc3)nn2CC(O)CN2CCC(n3c(=O)[nH]c4ccc(Cl)cc43)CC2)C1` (stereo unspecified) displayed an IC50 on Cathepsin S of 60 nM. As for `CC(=O)N1CCc2c(c(-c3ccc(Cl)c(C)c3)nn2CC(O)CN2CCC(n3c(=O)[nH]c4cc(C)ccc43)CC2)C1` (stereo unspecified), the midpoint of inhibition against Cathepsin S, the IC50, lay at 100 nM.

`CCn1c(=O)n(C2CCN(CC(O)Cn3nc(-c4ccc(Cl)c(C)c4)c4c3CCN(C(C)=O)C4)CC2)c2ccccc21` (stereo unspecified) gave an IC50 against Cathepsin S of 310 nM.

Take `Cn1c(=O)n(C2CCN(CC(O)Cn3nc(-c4ccc(C(F)(F)F)cc4)c4c3CCN(S(C)(=O)=O)C4)CC2)c2cc(Cl)ccc21` (stereo unspecified): the IC50 against Cathepsin S came to 80 nM. Compared with the last molecule, the IC50 is about 3.9-fold lower. Same read-out and setting: under `CC(=O)N1CCc2c(c(-c3ccc(I)cc3)nn2CC(O)CN2CCC(n3c(=O)[nH]c4ccccc43)CC2)C1` (stereo unspecified) stands 120 nM. On the same count and under the same terms, under `CC(=O)N1CCc2c(c(-c3ccc(C(F)(F)F)cc3)nn2C[C@H](O)CN2CCC(n3c(O)nc4ccc(Cl)cc43)CC2)C1` stands 180 nM.

`CC(=O)N1CCc2c(c(-c3ccc(Br)cc3)nn2CC(O)CN2CCC(n3c(=O)[nH]c4ccccc43)CC2)C1` (stereo unspecified): the IC50 against Cathepsin S was determined as 80 nM. In the case of `Cn1c(=O)n(C2CCN(CCCn3nc(-c4ccc(Cl)c(Cl)c4)c4c3CCN(S(C)(=O)=O)C4)CC2)c2cc(Cl)ccc21`, half-maximal inhibition against Cathepsin S (IC50) was put at 150 nM. Against the preceding molecule, the IC50 is about 1.9-fold higher.
